The source of these data is paper PMC10413923 (Journal of Enzyme Inhibition and Medicinal Chemistry, 2023).

Common to all, as to assay type: cell-based
The subject of one test is IL-6. Description: IL-6 level by ELISA in conditioned medium of LPS-human macrophages. As to conditions: 14b at EC50 (5.3 µmol/mL), 48 h. The procedure, abridged:
(§1)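 IL-6, IL-1β, TNF-α and NF-κB levels were measured in LPS-stimulated human macrophages exposed to test compound. Comparison groups were untreated LPS-macrophages as negative control and dexamethasone-treated macrophages as reference.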
For orientation: In an ELISA, binding on a coated surface is turned into a signal by an enzyme label.

The next test has as its system IL-1β. As to the kind of experiment: IL-1β level by ELISA in conditioned medium of LPS-human macrophages. As to conditions: 14b at EC50 (5.3 µmol/mL), 48 h. The procedure, abridged:
as §1

In a further test the test system is TNF-α. As to the kind of experiment: TNF-α level by ELISA in conditioned medium of LPS-human macrophages. As to conditions: 14b at EC50 (5.3 µmol/mL), 48 h. The procedure, abridged:
as §1

The subject of a further test is NF-kβ. As to the kind of experiment: NF-kβ level by ELISA in LPS-human macrophages. The note with it: 14b at EC50 (5.3 µmol/mL), 48 h. The procedure, abridged:
as §1

The next test concerns HO-1 (HMOX1). As to the kind of experiment: HO-1. As to conditions: LPS-human macrophages, 48 h; 14b at EC50 (5.3 µmol/mL); qPCR. The procedure, abridged: (§2)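 LPS-stimulated human macrophages (inflammatory model) were exposed to test compound at 5.3 µmol/mL for 48 h. Akt and HMOX1 (HO-1) gene expression was measured alongside untreated LPS-macrophages as negative control and dexamethasone-treated macrophages as reference. Expression is reported as fold change relative to untreated macrophage cells.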
(In general: Real-time PCR tracks product formation cycle by cycle.)

For the next test, the system named is Akt. As to the kind of experiment: Akt gene expression by qPCR in LPS-human macrophages. As to conditions: 48 h, 14b at EC50 (5.3 µmol/mL). The procedure, abridged: as §2

Regarding `COc1ccc(C(C)=NNC(=O)COc2ccc3c(C)cc(=O)oc3c2C)cc1OC` [Compound 14b, 2–(4,8-Dimethyl-2-oxo-2H-chromen-7-yloxy)-N'-(1–(3,4-dimethoxyphenyl)ethylidene)acetohydrazide], the “reduction in IL-6 level relative to negative control cells” value in the test with IL-6 was determined as 1.41 fold. Besides, in the test on IL-1β, the “reduction in IL-1β level relative to untreated macrophage cells” value is listed as 1.65 fold. Also, in the test with TNF-α, the “reduction in TNF-α level relative to untreated control cells” value is reported as 1.19 fold. Further, in the test on NF-kβ, the “NF-kβ modulation compared with Dexa (in words)” value is “comparable efficacy to Dexa” and the “reduction in NF-kβ level relative to untreated control cells” value was 2.31 fold. Moreover, in the test with HO-1 (HMOX1), the “upregulation of HO-1 gene expression compared to untreated macrophage cells” value turned out to be 6.5 fold.

With `C[C@@H]1C[C@H]2[C@@H]3CCC4=CC(=O)C=C[C@]4(C)[C@@]3(F)[C@@H](O)C[C@]2(C)[C@@]1(O)C(=O)CO` [Dexa, dexamethasone, reference compound], in the test with HO-1 (HMOX1), the “upregulation of HO-1 gene expression compared to untreated macrophage cells” value is reported as 4.38 fold. Moreover, the “increase in Akt gene expression relative to untreated macrophage cells” value in the test on Akt worked out at 3.2 fold.
